In ChEMBL document CHEMBL1133165, “Synthesis and cytostatic activity of substituted 6-phenylpurine bases and nucleosides: application of the Suzuki-Miyaura cross-coupling reactions of 6-chloropurine derivatives with phenylboronic acids” (J Med Chem, 2000) one finds IC50 and Inhibition data, which are given here for 19 compounds.

By pIC50 is commonly meant the IC50 on a negative log10 scale, so that one unit is a factor of ten. What is called Inhibition is the change of the read-out against control, counted positive when it falls. Read a low Inhibition as a weak effect.

pIC50: −log10 of the molar value.

Assay [1] has as its system CCRF-CEM. As to the kind of experiment: In vitro inhibition of cell growth (Cytostatic activity) of human T-lymphoblastoid CCRF-CEM cell line (ATCC CCL 119). The format is functional, cell-based. A digest of the protocol: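 CCRF-CEM cells grown in RPMI 1640 with L-glutamine (0.3 g/L) and 10% bovine serum, seeded at 10⁵ mL^-1. After 24 h at 37 °C under CO₂, compounds were added at five concentrations. Cells were counted with a cell counter 72 h after addition. IC50 values were derived from the counts.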

Assay [2] has as its system HeLa. As to the kind of experiment: In vitro inhibition of cell growth (Cytostatic activity) of human cervix carcinoma HeLa S3 cells (ATCC CCL 2.2). The format is functional, cell-based.
In assay [3] the test system is L1210. As to the kind of experiment: In vitro inhibition of cell growth (Cytostatic activity) of mouse leukemia L1210 cells (ATCC CCL 219). The format is functional, cell-based.
Assay [4] relates to L1210. Kind of assay: In vitro inhibition of cell growth (Cytostatic activity) of mouse leukemia L1210 cells (ATCC CCL 219); inhibition @ 10 uM/L. The format is functional.
For assay [5], the system named is HeLa. Kind of assay: In vitro inhibition of cell growth (Cytostatic activity) of human cervix carcinoma HeLa S3 cells (ATCC CCL 2.2); inhibition @ 10 uM/L. The format is functional.
The test system of assay [6] is CCRF-CEM. Kind of assay: In vitro inhibition of cell growth (Cytostatic activity) of human T-lymphoblastoid CCRF-CEM cell line (ATCC CCL 119); inhibition @ 10 uM/L. The format is functional.

In the case of `OC[C@H]1O[C@@H](n2cnc3c(-c4ccccc4)ncnc32)[C@H](O)[C@@H]1O`, the negative logarithm of the IC50 (pIC50) in the assay on CCRF-CEM [1] is 6.15; in the assay on HeLa [2], 5.57; in the assay with L1210 [3] it was 5.05.
As for `CC(=O)OC[C@H]1O[C@@H](n2cnc3c(-c4ccc(F)cc4)ncnc32)[C@H](OC(C)=O)[C@@H]1OC(C)=O`, the pIC50 in the assay with CCRF-CEM [1] was 5.40; with HeLa [2], 4.82. This compound also had an Inhibition in the assay with L1210 [4] below 20%.
Regarding `CC(=O)OC[C@H]1O[C@@H](n2cnc3c(-c4ccc(F)cc4F)ncnc32)[C@H](OC(C)=O)[C@@H]1OC(C)=O`, the Inhibition in the assay with HeLa [5], in the assay on CCRF-CEM [6] and in the assay on L1210 [4] was below 20% in each case.
Regarding `CC(=O)OC[C@H]1O[C@@H](n2cnc3c(-c4ccccc4C)ncnc32)[C@H](OC(C)=O)[C@@H]1OC(C)=O`, the Inhibition in the assay on HeLa [5], in the assay with CCRF-CEM [6] and with L1210 [4] was below 20% each time.
As for `COc1ccc(-c2ncnc3c2ncn3[C@@H]2O[C@H](COC(C)=O)[C@@H](OC(C)=O)[C@H]2OC(C)=O)cc1`, the pIC50 was 5.37 in the assay on CCRF-CEM [1], 4.72 with HeLa [2] and 4.77 in the assay on L1210 [3].
Turning to `CC(=O)OC[C@H]1O[C@@H](n2cnc3c(-c4ccc(C)cc4)ncnc32)[C@H](OC(C)=O)[C@@H]1OC(C)=O`, the Inhibition in the assay with HeLa [5], in the assay with CCRF-CEM [6] and with L1210 [4] was below 20% each time.
In the case of `CC(=O)OC[C@H]1O[C@@H](n2cnc3c(-c4ccc(F)c(F)c4)ncnc32)[C@H](OC(C)=O)[C@@H]1OC(C)=O`, the values for the pIC50 in the assay on CCRF-CEM [1] and in the assay on HeLa [2] were 5.08 and 4.82, respectively. In addition, the Inhibition in the assay with L1210 [4] is below 20%.
Turning to `CC(=O)OC[C@H]1O[C@@H](n2cnc3c(-c4ccccc4)ncnc32)[C@H](OC(C)=O)[C@@H]1OC(C)=O`, the pIC50 in the assay with CCRF-CEM [1] was 4.98. For the same compound, the Inhibition in the assay on HeLa [5] and in the assay on L1210 [4] was below 20% throughout.
Regarding `COc1cccc(-c2ncnc3c2ncn3[C@@H]2O[C@H](COC(C)=O)[C@@H](OC(C)=O)[C@H]2OC(C)=O)c1`, the Inhibition with HeLa [5], with CCRF-CEM [6] and in the assay with L1210 [4] was below 20% throughout.
`CC(=O)OC[C@H]1O[C@@H](n2cnc3c(-c4ccc(Cl)cc4)ncnc32)[C@H](OC(C)=O)[C@@H]1OC(C)=O` had a pIC50 in the assay with CCRF-CEM [1] of 5.37. The Inhibition with HeLa [5] and with L1210 [4] was below 20% throughout.
In the case of `CCOc1ccc(-c2ncnc3c2ncn3[C@@H]2O[C@H](COC(C)=O)[C@@H](OC(C)=O)[C@H]2OC(C)=O)cc1`, the pIC50 with CCRF-CEM [1] was 5.42. Besides, the Inhibition with HeLa [5] and in the assay on L1210 [4] was below 20% in each case.
Consider `CCOc1ccc(-c2ncnc3c2ncn3C2O[C@H](CO)[C@@H](O)[C@H]2O)cc1` (some centres not stated), for which the pIC50 is 6.22 with CCRF-CEM [1], 5.30 in the assay on HeLa [2] and 5.60 with L1210 [3].
The compound `COc1cccc(-c2ncnc3c2ncn3C2O[C@H](CO)[C@@H](O)[C@H]2O)c1` (some centres not stated) had a pIC50 in the assay with CCRF-CEM [1] of 5.32.
On to `COc1ccc(-c2ncnc3c2ncn3C2O[C@H](CO)[C@@H](O)[C@H]2O)cc1` (some centres not stated), for which the pIC50 in the assay with CCRF-CEM [1] is 6.60; in the assay on HeLa [2], 5.37; with L1210 [3], 5.82.
On to `OC[C@H]1OC(n2cnc3c(-c4ccc(F)c(F)c4)ncnc32)[C@H](O)[C@@H]1O` (some centres not stated), for which the pIC50 with CCRF-CEM [1] is 5.85; with HeLa [2] it was 5.60; in the assay on L1210 [3] it was 4.70.
The like results for `OC[C@H]1OC(n2cnc3c(-c4ccc(F)cc4)ncnc32)[C@H](O)[C@@H]1O` (some centres not stated) were, in that order, 6.12, 5.60 and 5.35.
In turn, `Cc1ccc(-c2ncnc3c2ncn3C2O[C@H](CO)[C@@H](O)[C@H]2O)cc1` (some centres not stated) gave a pIC50 with CCRF-CEM [1] of 5.82.
Turning to `OC[C@H]1OC(n2cnc3c(-c4ccc(Cl)cc4)ncnc32)[C@H](O)[C@@H]1O` (some centres not stated), the negative logarithm of the IC50 (pIC50) with CCRF-CEM [1] was 6.05; in the assay on HeLa [2], 5.30.
Take `Cc1ccccc1-c1ncnc2c1ncn2C1O[C@H](CO)[C@@H](O)[C@H]1O` (some centres not stated): the Inhibition with HeLa [5], in the assay on CCRF-CEM [6] and in the assay with L1210 [4] was below 20% in each case.
